Assay results from different studies.
Each line is one published result; the experiments were not run side by side.
KDR: Vascular endothelial growth factor receptor 2 (KDR, Homo sapiens, UniProt P35968)
PIK3CA: Phosphatidylinositol 4,5-bisphosphate 3-kinase catalytic subunit alpha isoform (PIK3CA, Homo sapiens, UniProt P42336)
PIK3CB: Phosphatidylinositol 4,5-bisphosphate 3-kinase catalytic subunit beta isoform (PIK3CB, Homo sapiens, UniProt P42338)

SMILES | target | effect on | action | method | IC50 [µM]
O=[N+]([O-])c1ccc(O)c(C=NNc2ccc(Br)cc2)c1 | KDR | enzyme activity | inhibitor | ATP luminescence | 12.6
C[C@@H]1O[C@@H](O[C@H]2[C@H](Oc3cc(O)c4c(=O)cc(-c5ccc(O)cc5)oc4c3)O[C@H](CO)[C@@H](O)[C@@H]2O)[C@H](O)[C@H](O)[C@H]1O | KDR | enzyme activity | inhibitor | TR-FRET | > 40
CN(C)C(=O)c1cc2cnc(Nc3ccc4c(=O)cc(N5CCNCC5)oc4c3)nc2n1C1CCCC1 | PIK3CA | enzyme activity | inhibitor | radiometric | > 10
O=[N+]([O-])c1cc(Br)c(O)c(C=NNc2ccc(Br)cc2)c1 | KDR | enzyme activity | inhibitor | ATP luminescence | 7.07
CNC(=O)[C@H](Cc1c[nH]c2ccccc12)NC(=O)[C@@H](CC(=O)NO)CC(C)C | Macrophage metalloelastase (MMP12, Homo sapiens, UniProt P39900) | enzyme activity | inhibitor | – | 0.000328
Cc1c(N2CCOCC2)oc2c(-c3ccc(Nc4ncc5cc(C(=O)N(C)C)n(C6CCCC6)c5n4)cc3F)cccc2c1=O | PIK3CA | enzyme activity | inhibitor | radiometric | > 10
COc1cc(N=C2C(=O)N(Cc3ccccc3)c3ccccc32)cc(OC)c1 | PIK3CA | enzyme activity | inhibitor | ADP detection | 0.00731
CN(C)C(=O)c1cc2cnc(Nc3cncc(-c4cccc5c(=O)cc(N6CCOCC6)oc45)c3)nc2n1C1CCCC1 | PIK3CA | enzyme activity | inhibitor | radiometric | > 10
Cc1cccc(N=C2C(=O)Nc3ccccc32)c1 | PIK3CB | enzyme activity | inhibitor | ADP detection | 0.134
COc1ccc(-c2cc(=O)c3ccc(Nc4ncc5cc(C(=O)N(C)C)n(C6CCCC6)c5n4)cc3o2)cc1 | PIK3CA | enzyme activity | inhibitor | radiometric | > 10
O=[N+]([O-])c1ccc(O)c(C=NNc2ccc(C(F)(F)F)cc2)c1 | KDR | enzyme activity | inhibitor | ATP luminescence | 20.7
Cc1ccc(CN2C(=O)C(=Nc3c(C(C)C)cccc3C(C)C)c3ccccc32)cc1 | PIK3CA | enzyme activity | inhibitor | ADP detection | 0.319
O=[N+]([O-])c1ccc(O)c(C=NNc2ccc(Cl)cc2)c1 | KDR | enzyme activity | inhibitor | ATP luminescence | 21.2
CN(C)C(=O)c1cc2cnc(Nc3cc(C(=O)O)cc(-c4cccc5c(=O)cc(N6CCOCC6)oc45)c3)nc2n1C1CCCC1 | PIK3CA | enzyme activity | inhibitor | radiometric | 1.59
COc1ccc(Nc2nc(Nc3ccc4ncccc4c3)nc(N3CCOCC3)n2)cc1 | PIK3CA | enzyme activity | inhibitor | ADP detection | 1.29
COc1ccc(-c2cc(=O)c3cccc(Nc4ncc5cc(C(=O)N(C)C)n(C6CCCC6)c5n4)c3o2)cc1 | PIK3CA | enzyme activity | inhibitor | radiometric | > 10
O=C1Nc2ccccc2C1=Nc1cccc(Cl)c1 | PIK3CB | enzyme activity | inhibitor | ADP detection | 0.511
O=C(O)CC[C@H](NC(=O)N[C@@H](CCCCNC(=O)[C@H](Cc1ccc2ccccc2c1)NC(=O)[C@H]1CC[C@H](CNC(=O)CN2CCN(CC(=O)O)CCN(CC(=O)O)CCN(CC(=O)O)CC2)CC1)C(=O)O)C(=O)O | Glutamate carboxypeptidase 2 (FOLH1, Homo sapiens, UniProt Q04609) | ligand displacement in cells | – | radioligand | 0.0078
COc1ccc(-c2cc(=O)c3c(O)cc(O[C@@H]4O[C@H](CO[C@@H]5O[C@@H](C)[C@H](O)[C@@H](O)[C@H]5O)[C@@H](O)[C@H](O)[C@H]4O)cc3o2)cc1O | KDR | enzyme activity | inhibitor | TR-FRET | 32.7
CCc1ccc(N=C2C(=O)N(Cc3ccccc3)c3ccccc32)cc1 | PIK3CB | enzyme activity | inhibitor | ADP detection | 0.0221
CN(C)C(=O)c1cc2cnc(Nc3ccc(-c4cccc5c(=O)cc(N6CCOCC6)oc45)c(F)c3)nc2n1C1CCCC1 | PIK3CA | enzyme activity | inhibitor | radiometric | 0.182
O=C(CCc1ccc(Cl)cc1)N1C(=O)C(=Nc2ccc(Cl)cc2Br)c2ccccc21 | PIK3CB | enzyme activity | inhibitor | ADP detection | 0.81
CC(=O)OC[C@H]1O[C@@H]([S-])[C@H](OC(C)=O)[C@@H](OC(C)=O)[C@@H]1OC(C)=O.CCP(CC)CC.[Au+] | Thioredoxin reductase 1, cytoplasmic (TXNRD1, Homo sapiens, UniProt Q16881) | enzyme activity | inhibitor | absorbance | 0.397
O=C1C(=Nc2ccccc2I)c2ccccc2N1Cc1ccc(Br)cc1 | PIK3CB | enzyme activity | inhibitor | ADP detection | 0.435
CN(C)C(=O)c1cc2cnc(Nc3cncc(-c4ccc5c(=O)cc(N6CCOCC6)oc5c4)c3)nc2n1C1CCCC1 | PIK3CA | enzyme activity | inhibitor | radiometric | 0.26
O=C1C(=Nc2ccc(Cl)cc2Br)c2ccccc2N1Cc1ccc(Br)cc1 | PIK3CB | enzyme activity | inhibitor | ADP detection | 0.0344
O=[N+]([O-])c1cc(Br)c(O)c(C=NNc2ccccc2)c1 | KDR | enzyme activity | inhibitor | ATP luminescence | 5.4
